From ChEMBL document CHEMBL1135992, “Quantitative structure-activity relationship analysis of functionalized amino acid anticonvulsant agents using k nearest neighbor and simulated annealing PLS methods” (2002)

Tests used:
Type in all cases: functional
Mus musculus [1] = experiment: In vivo anticonvulsant activity in male albino mice using the maximal electroshock seizure(MES) test upon intraperitoneal administration (exp-1); conditions: ip
In short: (§1)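 Mice (18–25 g) received the test agent intraperitoneally as a suspension in 0.5% (w/v) methylcellulose in water. A 60-cycle alternating current at 50 mA was applied for 0.2 s, and protection meant abolition of the hindlimb tonic extensor component. The ED50 was determined at the time of peak effect in groups of at least eight mice. At least two doses fell between 100% and 0% protection, and the 95% confidence interval was calculated by Finney's method.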

Mus musculus [2] = experiment: In vivo anticonvulsant activity in male albino mice using the maximal electroshock seizure(MES) test upon intraperitoneal administration (exp-2); conditions: ip; in short: as §1
Mus musculus [3] = experiment: In vivo anticonvulsant activity in male albino mice using the maximal electroshock seizure(MES) test upon intraperitoneal administration, expressed as logarithm of effective dose; value ranges from 2.63 to 3.12; in short: as §1
Mus musculus [4] = experiment: Anticonvulsant activity in mice following i.p. treatment and Maximal Electroshock Seizure (MES) test.
In short: (§2)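 Mice (18–25 g) received the compound ip as a suspension in 0.5% (w/v) methylcellulose in water. A 60-cycle alternating current of 50 mA was applied for 0.2 s. Protection was defined as abolition of the hindlimb tonic extensor component. […] ED50 and 95% confidence interval were calculated by Finney's methods.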

Mus musculus [5] = experiment: In vivo anticonvulsant activity in male albino mice using the maximal electroshock (MES) test after intraperitoneal administration; conditions: ip; in short: as §1
Mus musculus [6] = experiment: In vivo anticonvulsant activity in male albino mice using the maximal electroshock seizure(MES) test upon intraperitoneal administration, expressed as logarithm of effective dose; in short: as §1
Mus musculus [7] = experiment: In vivo anticonvulsant activity in male albino mice using the maximal electroshock (MES) test after intraperitoneal administration; value ranges from 21.4-40.8; conditions: ip
Mus musculus [8] = experiment: In vivo anticonvulsant activity in male albino mice using the maximal electroshock (MES) test after intraperitoneal administration; value ranges from 457.7-715; conditions: ip
Mus musculus [9] = experiment: In vivo anticonvulsant activity in male albino mice using the maximal electroshock seizure(MES) test upon intraperitoneal administration; value ranges from 44.4 to 59.9; conditions: ip
Mus musculus [10] = experiment: In vivo anticonvulsant activity in male albino mice using the maximal electroshock seizure(MES) test upon intraperitoneal administration (exp 1); conditions: ip; in short: as §2
Mus musculus [11] = experiment: In vivo anticonvulsant activity in male albino mice using the maximal electroshock seizure(MES) test upon intraperitoneal administration (exp 2); conditions: ip; in short: as §2
Mus musculus [12] = experiment: In vivo anticonvulsant activity in male albino mice using the maximal electroshock seizure(MES) test upon intraperitoneal administration, expressed as logarithm of effective dose; value ranges from 2.58 to 3.06; in short: as §1
Mus musculus [13] = experiment: In vivo anticonvulsant activity in male albino mice using the maximal electroshock (MES) test after intraperitoneal administration; value ranges from 76.8-120; conditions: ip; in short: as §1
Mus musculus [14] = experiment: In vivo anticonvulsant activity in male albino mice using the maximal electroshock seizure(MES) test upon intraperitoneal administration, expressed as logarithm of effective dose; value ranges from 2.08 to 2.60
Mus musculus [15] = experiment: In vivo anticonvulsant activity in male albino mice using the maximal electroshock (MES) test after intraperitoneal administration; value ranges from 26.7-37.8; conditions: ip
Mus musculus [16] = experiment: In vivo anticonvulsant activity in male albino mice using the maximal electroshock seizure(MES) test upon intraperitoneal administration, expressed as logarithm of effective dose; value ranges from 2.10 to 2.63
Mus musculus [17] = experiment: In vivo anticonvulsant activity in male albino mice using the maximal electroshock seizure(MES) test upon intraperitoneal administration; value ranges from 34.9 to 45; conditions: ip; in short: as §1
Mus musculus [18] = experiment: In vivo anticonvulsant activity in male albino mice using the maximal electroshock seizure(MES) test upon intraperitoneal administration; value ranges from 51.9 to 68; conditions: ip
Mus musculus [19] = experiment: In vivo anticonvulsant activity in male albino mice using the maximal electroshock seizure(MES) test upon intraperitoneal administration; value ranges from 62.5 to 91; conditions: ip
Mus musculus [20] = experiment: In vivo anticonvulsant activity in male albino mice using the maximal electroshock seizure(MES) test upon intraperitoneal administration, expressed as logarithm of effective dose; value ranges from 2.63 to 3.11
Mus musculus [21] = experiment: In vivo anticonvulsant activity in male albino mice using the maximal electroshock (MES) test after intraperitoneal administration (exp 1); conditions: ip; in short: as §2
Mus musculus [22] = experiment: In vivo anticonvulsant activity in male albino mice using the maximal electroshock (MES) test after intraperitoneal administration (exp 2); conditions: ip; in short: as §2
Mus musculus [23] = experiment: In vivo anticonvulsant activity in male albino mice using the maximal electroshock seizure(MES) test upon intraperitoneal administration; value ranges from 75.4 to 101; conditions: ip
Mus musculus [24] = experiment: In vivo anticonvulsant activity in male albino mice using the maximal electroshock seizure(MES) test upon intraperitoneal administration; value ranges from 74.3 to 99.1; conditions: ip; in short: as §2
Mus musculus [25] = experiment: In vivo anticonvulsant activity in male albino mice using the maximal electroshock seizure(MES) test upon intraperitoneal administration; value ranges from 14.6 to 41; conditions: ip; in short: as §2
Mus musculus [26] = experiment: In vivo anticonvulsant activity in male albino mice using the maximal electroshock seizure(MES) test upon intraperitoneal administration; conditions: ip; in short: as §2

CCC(NC(C)=O)C(=O)NCc1ccccc1 (stereo not drawn)
ED50 (Mus musculus [1]): > 100 mg/kg | ED50 (Mus musculus [2]): < 300 mg/kg | Log ED50 (Mus musculus [3]): 3.12 uM kg-1

CC(=O)NC(Nc1ccc(N)cc1)C(=O)NCc1ccccc1 (stereo not drawn)
Log ED50 (Mus musculus [4]): 2.75 uM kg-1 | ED50 (Mus musculus [5]): 176 mg/kg

CC(=O)NC(C(=O)NCc1ccccc1F)c1ccco1 (stereo not drawn)
Log ED50 (Mus musculus [6]): 2.14 uM kg-1

CNC(C)C(=O)NCc1ccccc1 (stereo not drawn)
ED50 (Mus musculus [7]): 31.2 mg/kg | Log ED50 (Mus musculus [4]): 2.21 uM kg-1

CC(=O)NC(C(=N)NOC(C)=O)C(=O)NCc1ccccc1 (stereo not drawn)
ED50 (Mus musculus [8]): 140 mg/kg | Log ED50 (Mus musculus [4]): 2.66 uM kg-1

CC(=O)NC(C(=O)NCc1ccccc1)C1CCCO1 (stereo not drawn)
ED50 (Mus musculus [9]): 51.7 mg/kg | Log ED50 (Mus musculus [6]): 2.27 uM kg-1

C=CC(=O)NC(COC)C(=O)NCc1ccccc1 (stereo not drawn)
ED50 (Mus musculus [10]): > 100 mg/kg | ED50 (Mus musculus [11]): < 300 mg/kg | Log ED50 (Mus musculus [12]): 3.06 uM kg-1

CC(=O)NC(Nc1cccc(N)c1)C(=O)NCc1ccccc1 (stereo not drawn)
ED50 (Mus musculus [13]): 98.6 mg/kg | Log ED50 (Mus musculus [4]): 2.5 uM kg-1

CCC(C(=O)NCc1ccccc1)N(C)C(C)=O (stereo not drawn)
ED50 (Mus musculus [10]): > 30 mg/kg | ED50 (Mus musculus [11]): < 100 mg/kg | Log ED50 (Mus musculus [14]): 2.6 uM kg-1

CC(=O)NC(C(=O)NCc1ccccc1)n1cccn1 (stereo not drawn)
Log ED50 (Mus musculus [4]): 1.78 uM kg-1

CC(=O)NC(C(=O)NCc1ccccc1)c1ccccn1 (stereo not drawn)
Log ED50 (Mus musculus [6]): 1.58 uM kg-1

CC(=O)NC(C(=O)NCc1ccccc1)N1CC=CO1 (stereo not drawn)
ED50 (Mus musculus [15]): 31.4 mg/kg | Log ED50 (Mus musculus [4]): 2.05 uM kg-1

CC(=O)N(C)C(C)C(=O)NCc1ccccc1 (stereo not drawn)
ED50 (Mus musculus [1]): > 30 mg/kg | ED50 (Mus musculus [2]): < 100 mg/kg | Log ED50 (Mus musculus [16]): 2.63 uM kg-1

CCCC(NC(C)=O)C(=O)NCc1ccccc1 (stereo not drawn)
ED50 (Mus musculus [17]): 38.4 mg/kg | Log ED50 (Mus musculus [6]): 2.19 uM kg-1

CC(=O)NC(=O)NCc1ccccc1
ED50 (Mus musculus [18]): 60.1 mg/kg | Log ED50 (Mus musculus [6]): 2.5 uM kg-1

CC(=O)NC(C(=O)NCc1ccccc1)c1cnccn1 (stereo not drawn)
Log ED50 (Mus musculus [6]): 1.72 uM kg-1

CC(=O)NC(C)C(=O)NCc1cccc(F)c1 (stereo not drawn)
ED50 (Mus musculus [19]): 77.3 mg/kg | Log ED50 (Mus musculus [6]): 2.51 uM kg-1

CC(=O)NC(C(=O)NCc1ccccc1)c1ncco1 (stereo not drawn)
Log ED50 (Mus musculus [6]): 1.58 uM kg-1

CC(=O)NC(C)C(=O)N(C)Cc1ccccc1 (stereo not drawn)
ED50 (Mus musculus [10]): > 100 mg/kg | ED50 (Mus musculus [11]): < 300 mg/kg | Log ED50 (Mus musculus [20]): 3.11 uM kg-1

CCC(NC)C(=O)NCc1ccccc1 (stereo not drawn)
ED50 (Mus musculus [21]): > 30 mg/kg | ED50 (Mus musculus [22]): < 100 mg/kg | Log ED50 (Mus musculus [4]): 2.69 uM kg-1

CCCC(N)C(=O)NCc1ccccc1 (stereo not drawn)
ED50 (Mus musculus [21]): > 30 mg/kg | ED50 (Mus musculus [22]): < 100 mg/kg | Log ED50 (Mus musculus [4]): 2.69 uM kg-1

CC(=O)NC(C(=N)S)C(=O)NCc1ccccc1 (stereo not drawn)
ED50 (Mus musculus [23]): 86.2 mg/kg | Log ED50 (Mus musculus [6]): 2.51 uM kg-1

CC(=O)NC(C(=O)NCc1ccccc1)c1nccs1 (stereo not drawn)
Log ED50 (Mus musculus [6]): 1.62 uM kg-1

CCN(C(C)=O)C(C)C(=O)NCc1ccccc1 (stereo not drawn)
ED50 (Mus musculus [24]): 85 mg/kg | Log ED50 (Mus musculus [6]): 2.53 uM kg-1

CN1CSCC1C(=O)NCc1ccccc1 (stereo not drawn)
ED50 (Mus musculus [25]): 29.1 mg/kg | Log ED50 (Mus musculus [6]): 2.09 uM kg-1

CC(=O)NCC(C)C(=O)NCc1ccccc1 (stereo not drawn)
ED50 (Mus musculus [26]): 270 mg/kg | Log ED50 (Mus musculus [6]): 3.06 uM kg-1

CC(=O)NC(C(=O)NCc1ccccc1)c1ccsc1 (stereo not drawn)
Log ED50 (Mus musculus [6]): 2.48 uM kg-1

CC(=O)NC(C(=O)NCc1ccccc1)c1ccc(C)o1 (stereo not drawn)
Log ED50 (Mus musculus [6]): 1.83 uM kg-1

CC(=O)NC(C)C(=O)NCCCc1ccccc1 (stereo not drawn)
Log ED50 (Mus musculus [4]): 2.55 uM kg-1 | ED50 (Mus musculus [5]): 87.6 mg/kg

CC(=O)NC(C)C(=O)NCc1ccccc1 (racemic)
Log ED50 (Mus musculus [6]): 2.54 uM kg-1
